Activity calls are given as the source filed them. No cut-off for these calls is given here.

Tested on in the first assay: not listed separately
Kind of assay: Inhibition of soybean 15-LOX1 by UV spectrophotometric analysis. Details: species or system Glycine max.
Conditions: not given
On to `NS(=O)(=O)c1ccc(NC(=S)NC(=O)c2ccc3ccccc3c2)cc1`, for which the IC50 – broadly, the concentration that gives 50% inhibition – was “Not Active”.
Same read-out and setting: to `NS(=O)(=O)c1ccc(NC(=S)NC(=O)c2ccc([N+](=O)[O-])cc2)cc1` belongs “ND(Insoluble)”.

The same assay, now with this note: read-out: IC50.
Turning to `Cc1ccc(C(=O)NC(=S)Nc2ccc(S(N)(=O)=O)cc2)cc1`, the IC50 was determined as 28 µM.
In the case of `NS(=O)(=O)c1ccc(NC(=S)NC(=O)c2ccccc2Cl)cc1`, the IC50 turned out to be 18.7 µM.
The same measure, in the same setting: to `NS(=O)(=O)c1ccc(NC(=S)NC(=O)c2ccco2)cc1` belongs 45 µM; to `NS(=O)(=O)c1ccc(NC(=S)NC(=O)c2cccc(Cl)c2)cc1`, 6.7 µM.
The same measure, in the same setting: to `COc1ccc(C(=O)NC(=S)Nc2ccc(S(N)(=O)=O)cc2)cc1` belongs 22.7 µM; to `Cc1cccc(C(=O)NC(=S)Nc2ccc(S(N)(=O)=O)cc2)c1`, 1.8 µM.
Turning to `NS(=O)(=O)c1ccc(NC(=S)NC(=O)c2ccc(Cl)cc2Cl)cc1`, the IC50 was 23.6 µM.
The same measure, in the same setting: as for `NS(=O)(=O)c1ccc(NC(=S)NC(=O)c2cccc(F)c2)cc1`, the figure is 8.7 µM.
In the case of `NS(=O)(=O)c1ccc(NC(=S)NC(=O)c2ccccc2)cc1`, the IC50 is 6 µM.
Still for that read-out and setting: to `NS(=O)(=O)c1ccc(NC(=S)NC(=O)c2ccc(Cl)cc2)cc1` belongs 25 µM; to `NS(=O)(=O)c1ccc(NC(=S)NC(=O)c2cc(F)c(F)c(F)c2F)cc1`, 12.6 µM; to `NS(=O)(=O)c1ccc(NC(=S)NC(=O)c2cccs2)cc1`, 36 µM.
For the compound `O=c1c(O)c(-c2ccc(O)c(O)c2)oc2cc(O)cc(O)c12` [QUERCETIN], the IC50 turned out to be 18 µM.
Still for that read-out and setting: to `Cc1ccccc1C(=O)NC(=S)Nc1ccc(S(N)(=O)=O)cc1` belongs 8.1 µM.

The next assay deals with PC-12. The assay can be described thus: Neuroprotective activity against H2O2-induced rat differentiated PC12 cell death assessed as increase in cell viability at 5 uM after 24 hrs by MTT assay.
Conditions: not given
In kind it is functional, cell-based. The method, boiled down: (§1)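 Rat PC12 cells grown in RPMI 1640 with 10% FCS, penicillin and streptomycin, then differentiated by a previously reported protocol. Differentiated cells were pretreated with compound at 1, 5 or 10 for 3 h before H2O2 exposure. Viability was read by MTT 24 h later and expressed relative to the H2O2-treated group.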
In general terms: Tetrazolium dyes change colour on reduction, which living cells bring about.
`O=c1c(O)c(-c2ccc(O)c(O)c2)oc2cc(O)cc(O)c12` [QUERCETIN]: the outcome was Active.

Tested on in the next assay: not listed separately
The assay can be described thus: Neuroprotective activity against H2O2-induced rat differentiated PC12 cell death assessed as increase in cell viability at 10 uM after 24 hrs by MTT assay. In kind it is functional, PC-12.
Conditions: not given
In a few lines: as §1
Turning to `Cc1cccc(C(=O)NC(=S)Nc2ccc(S(N)(=O)=O)cc2)c1`, the Activity is reported as 50%.

A further assay relates to PC-12. Kind of assay: Neuroprotective activity against H2O2-induced rat differentiated PC12 cell death assessed as increase in cell viability at 1 to 10 uM after 24 hrs by MTT assay. The assay is classed as functional, cell-based.
Conditions: not given
In a few lines:
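Rat PC12 cells were grown in RPMI 1640 with 10% FCS plus penicillin/streptomycin, then differentiated by a published protocol. Differentiated cells were pretreated with compound at 1, 5 and 10 for 3 h before H₂O₂ exposure, with quercetin 5 as reference. Viability was measured by MTT after 24 h and expressed relative to the H₂O₂-treated group.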
Take `Cc1cccc(C(=O)NC(=S)Nc2ccc(S(N)(=O)=O)cc2)c1`: the result was Active.

For the origin of these results see ChEMBL document CHEMBL3286096, “Synthesis, biological evaluation and docking study of 3-aroyl-1-(4-sulfamoylphenyl)thiourea derivatives as 15-lipoxygenase inhibitors” (Eur J Med Chem, 2014).
